Assay results reported in ChEMBL document CHEMBL4038284, “Synthesis of novel quinoline-based 4,5-dihydro-1H-pyrazoles as potential anticancer, antifungal, antibacterial and antiprotozoal agents” (Eur J Med Chem, 2017).
The source made the active and inactive calls. The rule behind the calls is not given here.

Legend:
K562 = assay: Growth inhibition of human K562 cells incubated for 48 hrs by sulforhodamine B assay; type: functional; settings: K562, 48 h; for CC50: read-out: LC50 (the source's name)
Summary of the method: (§1)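 NCI 60-line screen. Cells in RPMI-1640 with 5% FBS and 2 mM L-glutamine, preincubated 24 h, then time-zero plates TCA-fixed. Compounds from DMSO stocks given at five final concentrations (100, 10, 1.0, 0.1, 0.01 µM) for 48 h at 37 °C, 5% CO2. Cells fixed with 10% TCA, SRB-stained, read at 515 nm. GI50 is the concentration giving 50% lower net protein increase versus control.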

UO-31 [1] = assay: Growth inhibition of human UO31 cells at 10 uM incubated for 48 hrs by sulforhodamine B assay; type: functional, cell-based
Summary of the method: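 NCI-60 single-dose screen at 10 µM for 48 h. Cells were grown in RPMI-1640 with 5% FBS and 2 mM L-glutamine and preincubated 24 h before compound. Time-zero plates were TCA-fixed at compound addition. After exposure, cells were TCA-fixed, stained with SRB and read at 515 nm. Percentage growth was calculated against time-zero and untreated-control absorbances.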

KM12 = assay: Growth inhibition of human KM12 cells incubated for 48 hrs by sulforhodamine B assay; type: functional; settings: KM12, 48 h; for CC50: read-out: LC50 (the source's name)
Summary of the method: (§2)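 Five-dose NCI SRB assay at 100, 10, 1.0, 0.1 and 0.01 μM for 48 h at 37 °C, 5% CO2. Medium was RPMI-1640 with 5% FBS and 2 mM glutamine. Time-zero plates were TCA-fixed at compound addition, A515 read after SRB staining. GI50 was solved from [(Ti−Tz)/(C−Tz)]×100 = 50. Values beyond the tested range are given as > or <.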

Malme-3M = assay: Growth inhibition of human MALME-3M cells incubated for 48 hrs by sulforhodamine B assay; type: functional; settings: for CC50: read-out: LC50 (the source's name); summary of the method: as §2
MCF7 = assay: Growth inhibition of human MCF7 cells incubated for 48 hrs by sulforhodamine B assay; type: functional; settings: MCF7, 48 h; for CC50: read-out: LC50 (the source's name); summary of the method: as §1
NCI-H322M = assay: Growth inhibition of human NCI-H322M cells incubated for 48 hrs by sulforhodamine B assay; type: functional; settings: for CC50: read-out: LC50 (the source's name); summary of the method: as §2
HOP-92 = assay: Growth inhibition of human HOP92 cells incubated for 48 hrs by sulforhodamine B assay; type: functional; settings: HOP-92, 48 h; summary of the method: as §2
A549 = assay: Growth inhibition of human A549/ATCC cells incubated for 48 hrs by sulforhodamine B assay; type: functional; settings: A549, 48 h; summary of the method: as §1
NCI-H522 = assay: Growth inhibition of human NCI-H522 cells incubated for 48 hrs by sulforhodamine B assay; type: functional; settings: NCI-H522, 48 h; for CC50: read-out: LC50 (the source's name); summary of the method: as §1
OVCAR-5 = assay: Growth inhibition of human OVCAR5 cells incubated for 48 hrs by sulforhodamine B assay; type: functional; settings: OVCAR-5, 48 h; for CC50: read-out: LC50 (the source's name); summary of the method: as §1
EKVX = assay: Growth inhibition of human EKVX cells incubated for 48 hrs by sulforhodamine B assay; type: functional
Summary of the method: (§3)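 NCI five-dose SRB assay (100, 10, 1.0, 0.1, 0.01 µM) with 48 h exposure in RPMI-1640 with 5% FBS and 2 mM L-glutamine. Cells fixed with TCA and stained with SRB, read at 515 nm. GI50 is the concentration where [(Ti−Tz)/(C−Tz)]×100 = 50.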

Cryptococcus neoformans = assay: Growth inhibition of Cryptococcus neoformans ATCC 32264 at 7.8 ug/ml incubated for 48 hrs under dark condition by broth microdilution method relative to control; type: functional; settings: ATCC 32264, 48 h, read-out: GI
Summary of the method: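 CLSI M27-A3 broth microdilution in RPMI-1640, DMSO ≤1%. Inoculum 1-5 × 10^3 CFU/mL. Incubated 48 h at 30 °C, dark. % inhibition = 100 − (OD405 test − sterility control)/(OD405 growth control − sterility control), with growth and sterility control wells. Triplicate.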

SF-295 = assay: Growth inhibition of human SF295 cells incubated for 48 hrs by sulforhodamine B assay; type: functional; settings: SF-295, 48 h; for CC50: read-out: LC50 (the source's name); summary of the method: as §2
Hs-578T = assay: Growth inhibition of human Hs578T cells incubated for 48 hrs by sulforhodamine B assay; type: functional; settings: for CC50: read-out: LC50 (the source's name); summary of the method: as §2
SK-MEL-5 = assay: Growth inhibition of human SK-MEL-5 cells incubated for 48 hrs by sulforhodamine B assay; type: functional; settings: SK-MEL-5, 48 h; for CC50: read-out: LC50 (the source's name); summary of the method: as §1
NCI-H460 = assay: Growth inhibition of human NCI-H460 cells incubated for 48 hrs by sulforhodamine B assay; type: functional; settings: NCI-H460, 48 h; for CC50: read-out: LC50 (the source's name); summary of the method: as §2
BT-549 = assay: Growth inhibition of human BT549 cells incubated for 48 hrs by sulforhodamine B assay; type: functional; settings: BT-549, 48 h; for CC50: read-out: LC50 (the source's name); summary of the method: as §3
DU-145 = assay: Growth inhibition of human DU145 cells incubated for 48 hrs by sulforhodamine B assay; type: functional; settings: DU-145, 48 h; for CC50: read-out: LC50 (the source's name); summary of the method: as §3
HCT-116 = assay: Growth inhibition of human HCT116 cells incubated for 48 hrs by sulforhodamine B assay; type: functional; settings: HCT-116, 48 h; summary of the method: as §3
UO-31 [2] = assay: Growth inhibition of human UO31 cells incubated for 48 hrs by sulforhodamine B assay; type: functional; settings: UO-31, 48 h; for CC50: read-out: LC50 (the source's name)
Summary of the method: (§4)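 NCI-60 panel cells grown in RPMI-1640 with 5% FBS and 2 mM L-glutamine, preincubated 24 h at 37 °C/5% CO2. Time-zero plates were TCA-fixed at compound addition. DMSO stocks were diluted in medium and tested at five final concentrations (100, 10, 1.0, 0.1, 0.01 µM) for 48 h. Cells were TCA-fixed, stained with SRB and read at 515 nm. GI50 = 50% lower net protein increase versus control.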

NCI/ADR-RES = assay: Growth inhibition of human NCI/ADR-RES cells incubated for 48 hrs by sulforhodamine B assay; type: functional; settings: for CC50: read-out: LC50 (the source's name); summary of the method: as §1
SW-620 = assay: Growth inhibition of human SW620 cells incubated for 48 hrs by sulforhodamine B assay; type: functional; settings: SW-620, 48 h; for CC50: read-out: LC50 (the source's name); summary of the method: as §4
A498 = assay: Growth inhibition of human A498 cells incubated for 48 hrs by sulforhodamine B assay; type: functional; settings: A498, 48 h; for CC50: read-out: LC50 (the source's name); summary of the method: as §1
SK-OV-3 = assay: Growth inhibition of human SKOV3 cells incubated for 48 hrs by sulforhodamine B assay; type: functional; settings: SK-OV-3, 48 h; for CC50: read-out: LC50 (the source's name); summary of the method: as §1
T47D = assay: Growth inhibition of human T47D cells incubated for 48 hrs by sulforhodamine B assay; type: functional; settings: for CC50: read-out: LC50 (the source's name); summary of the method: as §4
U-251 = assay: Growth inhibition of human U251 cells incubated for 48 hrs by sulforhodamine B assay; type: functional; settings: U-251, 48 h; for CC50: read-out: LC50 (the source's name); summary of the method: as §4
UACC-257 = assay: Growth inhibition of human UACC257 cells incubated for 48 hrs by sulforhodamine B assay; type: functional; settings: UACC-257, 48 h; for CC50: read-out: LC50 (the source's name); summary of the method: as §4

## O=CN1N=C(c2ccc(Cl)cc2)CC1c1cccc(Nc2ccnc3cc(Cl)ccc23)c1 (centres undefined)
K562
  GI50: 0.39 µM
  CC50: > 100 µM
UO-31 [1]
  growth inhibition (GI): Active
KM12
  GI50: 1.22 µM
  CC50: > 100 µM
Malme-3M
  GI50: 1.27 µM
  CC50: 76.6 µM
MCF7
  GI50: 0.87 µM
  CC50: > 100 µM
NCI-H322M
  GI50: 5.52 µM
  CC50: > 100 µM
HOP-92
  GI50: 1.45 µM
  LC50 (concentration giving 50% net cell kill): > 100 µM
A549
  GI50: 2.03 µM
  LC50 (concentration giving 50% net cell kill): > 100 µM
NCI-H522
  GI50: 1.12 µM
  CC50: 66.7 µM
OVCAR-5
  GI50: 9.42 µM
  CC50: > 100 µM
EKVX
  GI50: 1.59 µM
  LC50: > 100 µM
Cryptococcus neoformans
  inhibition of growth at 7.8 µg/mL: 39.5%
SF-295
  GI50: 0.5 µM
  CC50: > 100 µM
Hs-578T
  GI50: 3.23 µM
  CC50: > 100 µM
SK-MEL-5
  GI50: 0.54 µM
  CC50: 5.05 µM
NCI-H460
  GI50: 1.86 µM
  CC50: > 100 µM
BT-549
  GI50: 1.78 µM
  CC50: > 100 µM
DU-145
  GI50: 2.8 µM
  CC50: > 100 µM
HCT-116
  GI50: 1.2 µM
  LC50 (concentration killing 50% of cells): 17.2 µM
UO-31 [2]
  GI50: 1.7 µM
  CC50: > 100 µM
NCI/ADR-RES
  GI50: 0.78 µM
  CC50: > 100 µM
SW-620
  GI50: 1.61 µM
  CC50: > 100 µM
A498
  GI50: 0.98 µM
  CC50: > 100 µM
SK-OV-3
  GI50: 2.9 µM
  CC50: > 100 µM
T47D
  GI50: 0.82 µM
  CC50: > 100 µM
U-251
  GI50: 2.47 µM
  CC50: 53.9 µM
UACC-257
  GI50: 1.47 µM
  CC50: > 100 µM

## COc1ccc(C2=NN(C=O)C(c3cccc(Nc4ccnc5cc(Cl)ccc45)c3)C2)cc1 (centres undefined)
K562
  GI50: 0.51 µM
  CC50: > 100 µM
UO-31 [1]
  growth inhibition (GI): Active
KM12
  GI50: 2.18 µM
  CC50: > 100 µM
Malme-3M
  GI50: 2.04 µM
  CC50: > 100 µM
MCF7
  GI50: 1.59 µM
  CC50: > 100 µM
NCI-H322M
  GI50: 6.51 µM
  CC50: > 100 µM
HOP-92
  GI50: 3.41 µM
  LC50 (concentration giving 50% net cell kill): > 100 µM
A549
  GI50: 4.63 µM
  LC50 (concentration giving 50% net cell kill): > 100 µM
NCI-H522
  GI50: 1.33 µM
  CC50: 61.9 µM
OVCAR-5
  GI50: 11.3 µM
  CC50: > 100 µM
EKVX
  GI50: 2.81 µM
  LC50: > 100 µM
Cryptococcus neoformans
  inhibition of growth at 7.8 µg/mL: 13.4%
SF-295
  GI50: 1.24 µM
  CC50: > 100 µM
Hs-578T
  GI50: 3.92 µM
  CC50: > 100 µM
SK-MEL-5
  GI50: 0.92 µM
  CC50: 17.4 µM
NCI-H460
  GI50: 2.73 µM
  CC50: > 100 µM
BT-549
  GI50: 1.93 µM
  CC50: > 100 µM
DU-145
  GI50: 3.62 µM
  CC50: > 100 µM
HCT-116
  GI50: 1.84 µM
  LC50 (concentration killing 50% of cells): 24.3 µM
UO-31 [2]
  GI50: 3.25 µM
  CC50: > 100 µM
NCI/ADR-RES
  GI50: 1.66 µM
  CC50: > 100 µM
SW-620
  GI50: 1.73 µM
  CC50: > 100 µM
A498
  GI50: 1.35 µM
  CC50: > 100 µM
SK-OV-3
  GI50: 3.33 µM
  CC50: > 100 µM
T47D
  GI50: 1.39 µM
  CC50: > 100 µM
U-251
  GI50: 2.77 µM
  CC50: 51.1 µM
UACC-257
  GI50: 3.06 µM
  CC50: > 100 µM
